Reference: ChEMBL document CHEMBL2401654, “Synthesis, characterization, and biological assessment of the four stereoisomers of the H(3) receptor antagonist 5-fluoro-2-methyl-N-[2-methyl-4-(2-methyl[1,3']bipyrrolidinyl-1'-yl)phenyl]benzamide” (Bioorg Med Chem Lett, 2013)

Experiments:
Cytochrome P450 3A4 = Cytochrome P450 3A4 (Homo sapiens, UniProt P08684); assay: Inhibition of CYP3A4 (unknown origin); format: ADME
[1] = Genotoxicity in micronucleus (unknown origin)
Histamine H3 receptor [2] = molecular target: Histamine H3 receptor (Rattus norvegicus, UniProt Q9QYN8); assay: Displacement of [3H]N-alpha-methylhistamine from recombinant rat histamine H3 receptor transfected in CHO cell membranes after 1 hr by scintillation counting analysis; design: species or system Membrane
Summary of the method: (§1)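 Radioligand displacement of [3H]N-α-methylhistamine using membranes from CHO cells stably transfected with recombinant human or rat H3 receptor. Ki is presented as a range of multiple experiments (n ≥ 3).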

Cytochrome P450 1A2 = molecular target: T1, Cytochrome P450 1A2 (Homo sapiens, UniProt P05177); assay: Inhibition of CYP1A2 (unknown origin); format: ADME
T1 sequence (P05177 whole entry): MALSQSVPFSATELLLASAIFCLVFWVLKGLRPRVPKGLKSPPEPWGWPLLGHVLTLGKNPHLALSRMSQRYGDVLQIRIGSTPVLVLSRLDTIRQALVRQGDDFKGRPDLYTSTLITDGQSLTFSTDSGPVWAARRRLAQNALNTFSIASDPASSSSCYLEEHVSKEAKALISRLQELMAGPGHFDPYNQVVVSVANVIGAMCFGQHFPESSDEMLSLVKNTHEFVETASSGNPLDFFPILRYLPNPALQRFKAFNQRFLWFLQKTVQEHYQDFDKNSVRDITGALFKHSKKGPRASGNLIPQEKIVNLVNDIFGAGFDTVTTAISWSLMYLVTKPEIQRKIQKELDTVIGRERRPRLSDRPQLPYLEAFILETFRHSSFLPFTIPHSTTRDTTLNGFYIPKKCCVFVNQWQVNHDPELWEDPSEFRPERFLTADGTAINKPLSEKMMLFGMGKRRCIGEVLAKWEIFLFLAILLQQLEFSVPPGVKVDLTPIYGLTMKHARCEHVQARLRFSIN

hERG (KCNH2) [3] = molecular target: T2, hERG (KCNH2) (Homo sapiens, UniProt Q12809); assay: Inhibition of human ERG transfected in CHO cells at 1 uM by patch clamp assay relative to control; format: cell-based; settings: CHO cells transfected with human ERG
Summary of the method: (§2)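 Whole-cell patch clamp on CHO cells stably transfected with the human ERG gene.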

hERG (KCNH2) [4] = molecular target: T2, hERG (KCNH2); assay: Inhibition of human ERG transfected in CHO cells at 10 uM by patch clamp assay relative to control; format: cell-based; settings: CHO cells transfected with human ERG; summary of the method: as §2
[5] = Drug metabolism in rat liver microsomes at 5 uM after 20 mins; format: ADME, Microsome; settings: read-out: Drug metabolism
Summary of the method: (§3)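 Substrate at 5 µM incubated at 37 °C for 20 min with in-house liver microsome preparations (human, mouse or rat). Reported as the percentage of parent compound metabolized.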

Salmonella typhimurium = assay: Mutagenic activity in Salmonella typhimurium by Ames test; format: toxicity, organism-based; settings: salmonella enterica subsp. enterica serovar typhimurium
[6] = Drug metabolism in human liver microsomes at 5 uM after 20 mins; format: ADME, Microsome; settings: read-out: Drug metabolism; summary of the method: as §3
Histamine H3 receptor [7] = molecular target: Histamine H3 receptor (Homo sapiens, UniProt Q9Y5N1); assay: Displacement of [3H]N-alpha-methylhistamine from recombinant human histamine H3 receptor transfected in CHO cell membranes after 1 hr by scintillation counting analysis; summary of the method: as §1
Cytochrome P450 2B6 = molecular target: T3, Cytochrome P450 2B6 (Homo sapiens, UniProt P20813); assay: Inhibition of CYP2B6 (unknown origin); format: ADME
T3 sequence (P20813 whole entry): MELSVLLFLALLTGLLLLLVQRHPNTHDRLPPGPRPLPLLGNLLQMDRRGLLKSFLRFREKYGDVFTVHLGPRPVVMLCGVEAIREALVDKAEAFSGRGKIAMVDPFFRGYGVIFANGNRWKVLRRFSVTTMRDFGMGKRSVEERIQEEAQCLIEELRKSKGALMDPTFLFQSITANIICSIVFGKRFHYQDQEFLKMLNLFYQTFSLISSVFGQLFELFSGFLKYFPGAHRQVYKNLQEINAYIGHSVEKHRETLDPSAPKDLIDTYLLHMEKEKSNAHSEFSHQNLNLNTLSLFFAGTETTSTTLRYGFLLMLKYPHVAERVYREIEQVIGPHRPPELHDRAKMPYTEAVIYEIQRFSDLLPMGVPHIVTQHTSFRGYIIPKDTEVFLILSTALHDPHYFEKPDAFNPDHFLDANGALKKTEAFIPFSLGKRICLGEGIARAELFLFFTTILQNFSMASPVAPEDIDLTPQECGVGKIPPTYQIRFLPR

Cytochrome P450 2C9 = Cytochrome P450 2C9 (Homo sapiens, UniProt P11712); assay: Inhibition of CYP2C9 (unknown origin); format: ADME
[8] = Drug metabolism in mouse liver microsomes at 5 uM after 20 mins; format: ADME, Microsome; settings: read-out: Drug metabolism; summary of the method: as §3
Cytochrome P450 2D6 = Cytochrome P450 2D6 (Homo sapiens, UniProt P10635); assay: Inhibition of CYP2D6 (unknown origin); format: ADME
Cytochrome P450 2C19 = Cytochrome P450 2C19 (Homo sapiens, UniProt P33261); assay: Inhibition of CYP2C19 (unknown origin); format: ADME
Chain of Cytochrome P450 2C19 (P33261 whole entry): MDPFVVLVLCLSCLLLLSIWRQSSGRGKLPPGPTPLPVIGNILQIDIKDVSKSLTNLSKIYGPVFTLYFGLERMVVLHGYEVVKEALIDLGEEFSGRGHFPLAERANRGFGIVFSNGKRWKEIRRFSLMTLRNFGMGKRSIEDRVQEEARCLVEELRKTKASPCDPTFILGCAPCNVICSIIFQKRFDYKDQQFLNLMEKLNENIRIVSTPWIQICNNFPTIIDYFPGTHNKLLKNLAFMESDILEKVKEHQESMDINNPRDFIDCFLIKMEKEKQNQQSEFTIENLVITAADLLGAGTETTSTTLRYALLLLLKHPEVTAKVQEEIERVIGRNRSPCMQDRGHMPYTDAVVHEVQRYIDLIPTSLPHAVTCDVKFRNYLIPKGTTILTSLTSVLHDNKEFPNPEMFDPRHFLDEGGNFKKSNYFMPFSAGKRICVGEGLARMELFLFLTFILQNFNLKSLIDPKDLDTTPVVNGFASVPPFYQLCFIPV

T2 sequence (Q12809 whole entry): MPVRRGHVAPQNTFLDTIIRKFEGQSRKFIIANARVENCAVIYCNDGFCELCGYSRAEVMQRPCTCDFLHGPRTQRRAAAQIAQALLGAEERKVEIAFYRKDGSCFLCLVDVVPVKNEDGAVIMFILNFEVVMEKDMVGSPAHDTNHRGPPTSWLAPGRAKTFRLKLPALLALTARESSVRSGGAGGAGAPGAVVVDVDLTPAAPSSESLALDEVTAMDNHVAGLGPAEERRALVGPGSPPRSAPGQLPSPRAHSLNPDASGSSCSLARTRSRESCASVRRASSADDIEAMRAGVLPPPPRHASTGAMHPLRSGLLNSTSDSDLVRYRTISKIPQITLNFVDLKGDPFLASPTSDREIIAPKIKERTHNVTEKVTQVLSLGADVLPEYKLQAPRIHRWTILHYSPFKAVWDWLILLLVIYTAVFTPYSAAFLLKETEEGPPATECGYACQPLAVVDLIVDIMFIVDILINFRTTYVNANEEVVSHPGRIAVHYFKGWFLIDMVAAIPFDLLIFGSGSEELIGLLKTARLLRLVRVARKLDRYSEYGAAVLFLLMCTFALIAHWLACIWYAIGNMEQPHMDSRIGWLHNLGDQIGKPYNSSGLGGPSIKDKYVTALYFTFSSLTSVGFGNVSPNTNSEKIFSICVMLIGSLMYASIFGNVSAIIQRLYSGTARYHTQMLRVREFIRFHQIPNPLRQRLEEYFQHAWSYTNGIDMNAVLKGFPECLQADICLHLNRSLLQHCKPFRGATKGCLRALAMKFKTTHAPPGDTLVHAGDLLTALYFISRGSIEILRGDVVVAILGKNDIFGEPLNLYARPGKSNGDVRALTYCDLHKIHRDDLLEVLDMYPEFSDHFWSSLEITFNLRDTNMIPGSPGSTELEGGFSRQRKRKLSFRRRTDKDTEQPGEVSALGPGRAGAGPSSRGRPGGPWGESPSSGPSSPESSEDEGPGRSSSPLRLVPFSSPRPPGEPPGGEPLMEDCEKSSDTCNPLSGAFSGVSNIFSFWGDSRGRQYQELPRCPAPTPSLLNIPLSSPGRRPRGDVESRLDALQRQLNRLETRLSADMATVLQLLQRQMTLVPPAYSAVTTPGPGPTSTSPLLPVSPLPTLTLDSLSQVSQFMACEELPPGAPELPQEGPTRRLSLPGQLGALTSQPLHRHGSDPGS
Chain of Cytochrome P450 3A4 (P08684 whole entry): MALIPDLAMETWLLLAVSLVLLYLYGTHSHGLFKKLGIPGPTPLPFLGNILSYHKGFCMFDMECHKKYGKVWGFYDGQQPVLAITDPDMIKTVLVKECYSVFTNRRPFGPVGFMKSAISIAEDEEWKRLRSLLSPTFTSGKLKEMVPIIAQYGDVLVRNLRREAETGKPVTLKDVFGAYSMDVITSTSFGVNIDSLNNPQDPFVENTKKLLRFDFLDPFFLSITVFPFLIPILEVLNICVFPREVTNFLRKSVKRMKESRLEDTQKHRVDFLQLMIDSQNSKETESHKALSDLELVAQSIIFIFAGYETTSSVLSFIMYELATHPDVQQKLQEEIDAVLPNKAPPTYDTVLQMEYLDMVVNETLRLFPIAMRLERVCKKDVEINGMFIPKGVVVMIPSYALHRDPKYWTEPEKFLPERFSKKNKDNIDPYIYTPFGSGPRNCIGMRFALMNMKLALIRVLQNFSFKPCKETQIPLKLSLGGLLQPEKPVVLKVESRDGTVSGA
Chain of Histamine H3 receptor (Homo sapiens, UniProt Q9Y5N1) (Q9Y5N1 whole entry): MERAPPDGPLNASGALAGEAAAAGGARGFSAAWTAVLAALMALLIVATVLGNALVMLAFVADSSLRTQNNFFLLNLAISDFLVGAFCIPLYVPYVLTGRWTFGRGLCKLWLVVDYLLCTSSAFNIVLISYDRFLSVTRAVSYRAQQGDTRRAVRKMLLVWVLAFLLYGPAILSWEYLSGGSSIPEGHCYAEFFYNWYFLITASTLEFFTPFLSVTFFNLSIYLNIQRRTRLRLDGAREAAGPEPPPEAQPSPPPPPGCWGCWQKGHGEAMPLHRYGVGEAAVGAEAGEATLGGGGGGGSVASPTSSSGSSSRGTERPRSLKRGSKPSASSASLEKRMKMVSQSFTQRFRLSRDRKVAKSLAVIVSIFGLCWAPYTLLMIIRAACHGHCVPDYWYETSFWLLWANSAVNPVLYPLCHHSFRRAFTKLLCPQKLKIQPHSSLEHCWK
Chain of Histamine H3 receptor (Rattus norvegicus, UniProt Q9QYN8) (Q9QYN8 whole entry): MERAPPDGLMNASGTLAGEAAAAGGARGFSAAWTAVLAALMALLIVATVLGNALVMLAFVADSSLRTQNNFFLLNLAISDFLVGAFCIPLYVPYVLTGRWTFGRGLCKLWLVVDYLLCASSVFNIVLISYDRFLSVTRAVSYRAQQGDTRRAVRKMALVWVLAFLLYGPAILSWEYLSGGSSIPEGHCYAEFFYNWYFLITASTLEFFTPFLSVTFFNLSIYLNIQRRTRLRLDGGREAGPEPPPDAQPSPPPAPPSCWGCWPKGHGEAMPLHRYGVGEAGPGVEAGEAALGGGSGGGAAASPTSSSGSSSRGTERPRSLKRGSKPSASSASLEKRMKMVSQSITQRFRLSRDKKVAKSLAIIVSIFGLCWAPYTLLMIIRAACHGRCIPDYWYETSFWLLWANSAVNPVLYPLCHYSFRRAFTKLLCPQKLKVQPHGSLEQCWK
Chain of Cytochrome P450 2C9 (P11712 whole entry): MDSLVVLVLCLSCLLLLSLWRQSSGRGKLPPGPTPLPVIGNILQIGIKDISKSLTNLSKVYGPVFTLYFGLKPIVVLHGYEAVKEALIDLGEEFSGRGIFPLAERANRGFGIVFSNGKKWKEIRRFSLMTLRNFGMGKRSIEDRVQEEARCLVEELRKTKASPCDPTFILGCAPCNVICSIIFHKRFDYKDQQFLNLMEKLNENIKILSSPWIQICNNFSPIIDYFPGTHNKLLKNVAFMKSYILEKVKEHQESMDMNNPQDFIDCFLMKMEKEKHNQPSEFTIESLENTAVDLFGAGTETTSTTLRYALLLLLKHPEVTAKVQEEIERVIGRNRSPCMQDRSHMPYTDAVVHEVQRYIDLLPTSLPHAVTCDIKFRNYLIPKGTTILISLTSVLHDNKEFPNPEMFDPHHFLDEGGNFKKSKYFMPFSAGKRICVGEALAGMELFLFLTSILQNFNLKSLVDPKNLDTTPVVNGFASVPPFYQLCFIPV
Chain of Cytochrome P450 2D6 (P10635 whole entry): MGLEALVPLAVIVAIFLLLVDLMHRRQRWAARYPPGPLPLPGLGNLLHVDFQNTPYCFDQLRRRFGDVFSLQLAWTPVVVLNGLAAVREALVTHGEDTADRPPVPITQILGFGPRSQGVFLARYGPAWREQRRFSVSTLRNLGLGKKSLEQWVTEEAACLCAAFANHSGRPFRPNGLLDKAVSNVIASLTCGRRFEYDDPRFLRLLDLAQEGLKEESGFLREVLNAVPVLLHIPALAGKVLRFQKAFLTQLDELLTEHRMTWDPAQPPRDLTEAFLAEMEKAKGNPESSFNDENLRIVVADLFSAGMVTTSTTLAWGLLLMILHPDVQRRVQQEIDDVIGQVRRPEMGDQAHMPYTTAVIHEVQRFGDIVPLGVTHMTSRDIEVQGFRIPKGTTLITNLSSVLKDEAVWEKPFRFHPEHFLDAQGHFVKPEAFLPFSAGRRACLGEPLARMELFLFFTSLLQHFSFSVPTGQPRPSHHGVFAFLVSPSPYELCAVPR

IC50 (Cytochrome P450 3A4): > 30 µM
Ki (Histamine H3 receptor [2]): 0.0737 µM
IC50 (Cytochrome P450 1A2): > 30 µM
metabolised at 20 min, 5 µM [5]: 27%
metabolised at 20 min, 5 µM [6]: 8%
Ki (Histamine H3 receptor [7]): 0.3 µM
IC50 (Cytochrome P450 2B6): > 30 µM
IC50 (Cytochrome P450 2C9): > 30 µM
metabolised at 20 min, 5 µM [8]: 17%
IC50 (Cytochrome P450 2D6): > 30 µM
IC50 (Cytochrome P450 2C19): > 30 µM
Compound: Cc1cc(N2CC[C@@H](N3CCC[C@H]3C)C2)ccc1NC(=O)c1cc(F)ccc1C
Activity [1]: Non-toxic
inhibition at 1 µM (hERG (KCNH2) [3]): 33.7%
inhibition at 10 µM (hERG (KCNH2) [4]): 77.5%
Activity (Salmonella typhimurium): Non-toxic
